# Measurements taken from ChEMBL document CHEMBL1142420, “Synthesis and DNA-cleaving activity of lactenediynes conjugated with DNA-complexing moieties” (2008).
# Active and inactive are the calls of the source. No cut-off for these calls is given here.
# System: Escherichia coli
# Assay: Induction of plasmid pBR322 DNA cleavage assessed as concentration required to cleave 50% of DNA after 24 hrs by gel electrophoresis
# Procedure, shortened: (§1)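 Supercoiled pBR322 (90% form I) diluted to 50 µg/mL (75 µM/bp) in pH 7.5 Tris 40 mM/EDTA 4 mM. Incubated 24 h at 37 °C, then run on agarose gel with ethidium bromide and viewed at 302 nm. Form I versus II+III quantified by densitometry after subtracting form II present in the control.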
row,CS50,Compound
1,40 µM,CC(=O)O[C@@H]1C#C/C=C\C#CC[C@H]2C(=O)N(C(=O)NCCc3cccc4ccccc34)[C@H]12
2,25 µM,CC(=O)O[C@@H]1C#C/C=C\C#CC[C@H]2C(=O)N(C(=O)Nc3cccc4ccccc34)[C@H]12
3,150 µM,CC(C)(C)OC(=O)N1C(=O)[C@@H]2CC#C/C=C\C#C[C@@H](OC(=O)CCc3ccc4ccccc4c3)[C@H]21
4,10 µM,CC[C@@]1(O)C(=O)OCc2c1cc1n(c2=O)Cc2c-1nc1ccccc1c2/C=N/OCCNC(=O)CCNC(=O)N1C(=O)[C@@H]2CC#C/C=C\C#C[C@@H](OC(C)=O)[C@H]21
5,80 µM,CC(C)(C)OC(=O)N1C(=O)[C@@H]2CC#C/C=C\C#C[C@@H](OC(=O)CCc3cccc4ccccc34)[C@H]21
6,25 µM,CC(=O)O[C@@H]1C#C/C=C\C#CC[C@H]2C(=O)N(C(=O)NCc3cccc4ccccc34)[C@H]12
7,200 µM,CC(=O)O[C@@H]1C#C/C=C\C#CC[C@H]2C(=O)N(C(=O)Nc3ccc4ccccc4c3)[C@H]12
8,15 µM,CCCCNC(=O)c1cc(NC(=O)c2cc(NC(=O)CCNC(=O)N3C(=O)[C@@H]4CC#C/C=C\C#C[C@@H](OC(C)=O)[C@H]43)n(C)c2)n(C)c1
9,25 µM,CC(=O)O[C@@H]1C#C/C=C\C#CC[C@H]2C(=O)N(C(=O)NCCCCCN(C)C(=O)Cc3cccc4ccccc34)[C@H]12
10,70 µM,CC(=O)O[C@@H]1C#C/C=C\C#CC[C@H]2C(=O)N(C(=O)NCc3ccc4ccccc4c3)[C@H]12
11,30 µM,CC(=O)O[C@H]1C#C/C=C\C#CC[C@H]2C(=O)N(C(=O)OC(C)(C)C)[C@H]12
12,150 µM,CC(=O)O[C@@H]1C#C/C=C\C#CC[C@H]2C(=O)N(C(=O)NCCc3ccc4ccccc4c3)[C@H]12
13,25 µM,CC(=O)O[C@@H]1C#C/C=C\C#CC[C@H]2C(=O)N(C(=O)NCCC(=O)NCc3ccccc3)[C@H]12
14,25 µM,CC(=O)O[C@H]1C#C/C=C\C#CC[C@H]2C(=O)N(C(=O)NCc3cccc4ccccc34)[C@H]12
15,70 µM,CC(=O)O[C@@H]1C#C/C=C\C#CC[C@H]2C(=O)N(C(=O)NCc3ccccc3)[C@H]12
16,35 µM,CC(=O)Nc1cc(C(=O)Nc2cc(C(=O)N(C)CCCCCNC(=O)N3C(=O)[C@@H]4CC#C/C=C\C#C[C@@H](OC(C)=O)[C@H]43)n(C)c2)n(C)c1
17,80 µM,CC(C)(C)OC(=O)N1C(=O)[C@@H]2CC#C/C=C\C#C[C@@H](OC(=O)Cc3cccc4ccccc34)[C@H]21

# System: Escherichia coli
# Assay: Induction of plasmid pBR322 DNA cleavage at 1 mM after 24 hrs by gel electrophoresis
# Procedure, shortened: as §1
row,Activity,Compound
1,inactive,CON1C(=O)[C@@H]2CC#C/C=C\C#CC(C)[C@H]21 (stereo partly drawn)
